Bioassay records deposited in PubChem BioAssay by several laboratories.
This is a sample that favours compounds with a hit; in the whole collection about 1.2% have one here.
proCasp7 act = procaspase-7 activators, primary screen, counter-screen for procaspase-3 activator project, biochemical, absorbance, HTS, human; Caspase-7 (Homo sapiens), P55210; 330,000 tested, 0.093% active; AID 463210, 2010; recombinant procaspase-7, Ac-DEVD-pNA absorbance 405 nm; D23A/D198A/D206A triple mutant, cannot self-cleave; scale: DMSO 0, 5 µM enzyme 100; activation, % at 8.5 µM;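 active = percent activation above the screen-wide mean plus 3 SD, cut at about 25% in these data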
Target sequence (P55210 whole entry D23A/D198A/D206A): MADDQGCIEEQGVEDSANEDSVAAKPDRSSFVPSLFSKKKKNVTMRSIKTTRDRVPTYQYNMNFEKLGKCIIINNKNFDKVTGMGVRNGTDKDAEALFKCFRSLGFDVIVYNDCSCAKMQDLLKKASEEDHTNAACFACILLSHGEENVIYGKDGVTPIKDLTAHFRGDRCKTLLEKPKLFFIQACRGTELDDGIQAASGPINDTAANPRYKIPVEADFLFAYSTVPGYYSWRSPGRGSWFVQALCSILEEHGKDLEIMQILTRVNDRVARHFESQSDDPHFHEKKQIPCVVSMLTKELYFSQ
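Detection: p-Nitroaniline absorbance at 405 nm, read at 0 and 120 min; system: Uncleavable procaspase-7 mutant enzyme; evaluation: % activation from two-timepoint absorbance difference, scaled to controls; times: 1 h enzyme–compound preincubation and 2 h substrate reaction, both 25 °C; buffer or medium: Zinc-free HEPES pH 7.4 with 300 mM NaCl, 0.01% Triton X-100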
LANA-H2B inh = blockers of LANA interaction with H2A/H2B – biochemical, FP readout, HTS, primary screen | cell-free LANA-H2A/H2B peptide, fluorescence polarization | Protein LANA1 (Human herpesvirus 8 type P (isolate GK18)), Q9QR71 | 320,000 tested, 0.6% active | AID 2629, 2010 | inhibition, % (concentration not given with the values); in the data active = inhibition mostly above about 10%, no sharp cut-off; inactive = mostly below about 6.7%
ARFGAP1 inhibitor = inhibitors of rat ARFGAP1 GAP activity, primary screen, biochemical, fluorescence polarization, GDP tracer; 360,000 tested, 0.26% active; Arfgap1-stimulated ARF1 GTP hydrolysis, GDP FP detection; inhibition, % at 16.5 µM;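 active = inhibition above a per-plate limit, mean inhibition of low control wells plus 3 SD, cut at about 25% in these data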
Target sequence (Q62848 1-136 limits assumed): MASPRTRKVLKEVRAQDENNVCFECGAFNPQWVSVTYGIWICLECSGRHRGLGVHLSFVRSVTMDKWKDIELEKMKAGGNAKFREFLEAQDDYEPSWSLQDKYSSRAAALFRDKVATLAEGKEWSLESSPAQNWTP
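System: truncated rat Arfgap1 GAP domain / Medium: HEPES-based buffer, pH 7.5 / Also added: N-terminally truncated human ARF1-GTP substrate / Incubation: enzyme reaction 120 min at 25 °C after 20 min preincubation / Measured by: FP of antibody-bound GDP Alexa 633 tracer, ex 620/em 688 nm / Replicates: singlicate, each compound tested once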
Yeast superoxide = reduction of superoxide in aged yeast, primary screen, HTS. S. cerevisiae aged cells, superoxide DHE fluorescence; hits give low values. superoxide response (% of plate mean), % at 10 µM. 330,000 tested, 0.18% active;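 active = superoxide response under a set limit, about three screen SD below normal, cut at about 65% in these data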;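 also: yeast aged for seven days with compound at 30 °C before DHE staining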
ASAP1 GAP inh = inhibitors of human ASAP1 ArfGAP activity, primary screen, biochemical, fluorescence polarization; Arf-GAP with SH3 domain, ANK repeat and PH domain-containing protein 1 (Homo sapiens), …; ASAP1-stimulated ARF1 GTP hydrolysis, GDP FP detection; inhibition, % at 16.5 µM; 360,000 tested, 0.19% active; in the data active = inhibition above about 25%
procasp3 activ = activators of human procaspase-3 D3A mutant, primary screen, biochemical, absorbance, PC-3 D3A mutant, single concentration. activation, % at 8.5 µM. 330,000 tested, 0.11% active. recombinant procaspase-3 D3A, Ac-DEVD-pNA absorbance 405 nm. AID 463141, 2010. Caspase-3 (Homo sapiens), P42574;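 active = activation above the mean of all tested compounds plus 3 SD, cut at about 21% in these data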
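Test system: Procaspase-3 D3A mutant; medium: Zinc-free HEPES/NaCl buffer with 0.01% Triton X-100 at pH 7.4; reagent: DEVD-pNA substrate; doses: one concentration, 8.5 µM nominal, 0.8% DMSO; times: 1 h preincubation plus 2 h reaction at 25 °C; signal: Epi-absorbance at 405 nm of released p-nitroaniline, 0 and 120 min; replicates: singlicate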
ARFGAP1 confirm = ARFGAP1 inhibitor hit confirmation, biochemical, fluorescence polarization, triplicate; shares compounds with ARFGAP1 inhibitor; ARFGAP1-stimulated ARF1 GTP hydrolysis, GDP tracer FP; inhibition, % at 16.5 µM; 890 tested, 30% active; AID 651608, 2012;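 active = average inhibition over triplicates above the hit cutoff set in the earlier primary screen, cut at about 25% in these data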
Hits are given with their value; 0 = inactive; - = not tested or not shown.

SMILES	proCasp7 act	LANA-H2B inh	ARFGAP1 inhibitor	Yeast superoxide	ASAP1 GAP inh	procasp3 activ	ARFGAP1 confirm
COc1cc2oc(-c3ccc(O)cc3)cc(=O)c2c(O)c1OC	0	0	36	0	0	0	0
COc1ccc(C[C@H]2CN3C(=NC[C@@H]3C(C)C)N2C[C@H](C)NC(=O)c2ccc(C)c(Br)c2)cc1	0	0	0	0	0	0	-
COc1ccc(CN(C)C[C@@H]2OCc3cnnn3CCCC(=O)N([C@H](C)CO)C[C@H]2C)cc1	-	-	0	-	0	-	-
CC(=O)c1c(C)nc(Nc2nc3ccccc3s2)nc1C	0	0	25	0	0	0	0
CCN(CC)C(=O)CN(c1cccc(C(F)(F)F)c1)S(C)(=O)=O	0	0	31	0	0	0	0
O=C(c1ccccc1)c1c(-c2ccccc2)[nH]n(-c2ccccc2)c(=O)c1=O	0	0	0	0	0	0	-
O=C(CSCC(=O)Nc1nc(-c2ccc3c(c2)OCO3)cs1)Nc1nccs1	0	0	0	0	0	0	-
CN(c1ccc(OCC(=O)Nc2ccc3[nH]c(=O)[nH]c3c2)cc1)S(=O)(=O)c1ccc(Cl)cc1	0	0	30	0	0	0	0
O=C(Nc1ccccc1C(=O)N1CCCCC1)c1cc(F)c(F)cc1Cl	0	0	0	0	0	0	-
CC(C)c1ccc(OCC(=O)NCc2ccccc2)cc1	0	0	0	0	0	0	-
CNC(C)C#Cc1ccc2sc3cccc(OC)c3c(=O)c2c1 (stereo not drawn)	0	0	28	0	0	0	0
COc1ccc(NC(=O)CSc2nc3sc4c(c3c(=O)n2-c2ccc(OC)cc2)CCN(C)C4)cc1	0	0	0	0	0	0	-
C=C1[C@@H](OC(C)=O)C=C[C@@]2(C)C=CC(=O)[C@@](C)(OC(C)=O)[C@@H]2[C@@H](OC(C)=O)[C@]2(O)[C@@H](C)C(=O)O[C@H]2[C@H]1Cl	-	-	0	-	0	-	-
CCCCOC(=O)NC(NCC(O)c1ccccc1)(C(F)(F)F)C(F)(F)F (stereo not drawn)	0	0	31	0	0	0	0
Cc1c(C(=O)N2CCNCC2)oc2ccccc12	-	0	0	0	0	-	-
Cc1cccc(NC(=O)C2(c3cccs3)CCOCC2)c1	0	0	34.8	0	0	0	0
Cc1ccc(OCC(=O)Nc2cccc(S(=O)(=O)N3CCCC3)c2)cc1C	-	-	0	-	0	-	-
CCN(CC)CCOC(=O)c1ccc(N/C=C(/C#N)c2nc(-c3ccc4c(c3)OCO4)cs2)cc1	0	0	32	0	0	0	73
COc1ccc(CCNC(=O)CS(=O)Cc2nc(-c3ccccc3F)oc2C)cc1OC (stereo not drawn)	0	0	0	0	0	0	-
C=CCn1c(=NC(=O)c2cccs2)sc2cccc(OC)c21	0	0	31	0	0	0	0
O=C(Nc1cccc(NC(=O)c2cccc(F)c2)n1)c1cccc(F)c1	0	0	0	0	0	0	-
N#C/C(=C\c1ccc(Oc2ccc(C(F)(F)F)cc2[N+](=O)[O-])cc1)c1nc2ccccc2[nH]1	0	0	25	0	0	0	0
Cc1c(C=O)c(Cl)n(C)c(=O)c1C#N	0	0	28	0	0	0	0
CCOC(=O)CC1(C)Sc2ccccc2N1S(=O)(=O)c1ccc(C)cc1 (stereo not drawn)	-	-	0	-	0	-	-
CC(Cc1ccccc1)=NNS(=O)(=O)c1ccc([N+](=O)[O-])cc1	-	-	0	-	0	-	-
Cc1ccc(CNC(=O)CN2C(=O)CSc3ccc(S(=O)(=O)N4CCC(C)CC4)cc32)cc1	0	0	0	0	0	0	-
CCN(CC)CCNC(=O)c1ccc(NC(=O)c2cn(-c3ccccc3)nc2-c2cccs2)cc1	0	0	39	0	0	0	56
Cc1cccc2nc(-c3cccc(NC(=O)Cc4ccccc4)c3)cn12	0	0	0	0	0	0	-
